# Assay outcomes as filed in PubChem.
# MT1-MMP act inh = inhibitors of human MT1-MMP activation | P50281 | HT1080 RFP-PRO-GFP cells, GFP/RFP ratio fluorescence, overnight; percent of plate control window, DMSO zero | GFP/RFP ratio change, % at 20 µM | 0.061% of 360,000 active | AID 651647;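 active = GFP/RFP ratio change of at least 30% with cell ATP level not reduced by more than half and red fluorescence within 50% of control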
#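 Assay system: HT1080 RFP-PRO-GFP cells | Dosing: 20 µM single dose, 1% DMSO | Incubation: Cells overnight before dosing, compound overnight, 37 °C, 5% CO2 | Evaluation: GFP/RFP fluorescence ratio | Control set: DMSO-only wells and HT1080 RFP-L50D-GFP cell wells as references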
# NRP1-CendR mod = alters CendR peptide binding to human NRP-1; inhibition, % at 25 µM; 0.85% of 360,000 active; O14786; FAM-RPARPAR peptide binding to NRP-1, fluorescence polarization;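 active = inhibition or corrected inhibition above about 18%, plus a signal ratio from 0.5 to 1.5, limit read from the data, passing the limit was not always enough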
# Myeloid diff MLP = compounds promoting myeloid differentiation | ER-HoxA9 myeloid progenitors, lysozyme-GFP differentiation, flow cytometry | calls only at 10 µM | 1% of 360,000 active | AID 624256;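 active = normalized GFP-positive differentiation at or above the plate's own cutoff, the solvent-only control mean plus 3 SD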;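 also: cells exposed to compound for four days before flow analysis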
# DAGLB inhibitor = blocks human DAGLB lipase activity; HEK293T DAGLB membrane lysate, EnzChek fluorogenic substrate; inhibition, % at 5.17 µM; 0.059% of 340,000 active; AID 504411; in the data active = inhibition above about 34%
# SENP1 inh = inhibitors of human SENP1 SUMO protease catalytic domain; Q9P0U3; recombinant SENP1 catalytic domain, CyPet-SUMO1-YPet FRET cleavage; inhibition, % at 10 µM; 0.21% of 360,000 active;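 active = inhibition at least 30% at 10 µM, raw YFP signal under a set limit, fluorescence ratio 0.5 to 1.5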
# Target sequence (Q9P0U3 419-644 limits assumed): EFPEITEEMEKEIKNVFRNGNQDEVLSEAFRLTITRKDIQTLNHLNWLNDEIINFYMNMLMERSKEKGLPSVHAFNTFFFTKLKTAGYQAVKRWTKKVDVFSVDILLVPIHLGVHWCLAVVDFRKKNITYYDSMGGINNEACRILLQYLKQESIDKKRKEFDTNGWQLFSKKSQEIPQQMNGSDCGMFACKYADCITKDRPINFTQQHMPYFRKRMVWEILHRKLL
#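 Assay system – human recombinant His6-tagged SENP1 catalytic domain enzyme · Input – SENP1 enzyme, 20 pM final · Buffer or medium – Tris pH 8 buffer plus EDTA, NaCl, BME, BSA, NP40, catalase · Schedule – 50 min reaction at room temperature · Technique – FRET read of cyan and yellow fluorescence · Control set – no-enzyme wells low, DMSO-plus-enzyme wells high control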
# beta cell repl = inducers of beta-cell replication in MIN6 cells; MIN6 cells proliferation, ATPlite luminescence, 48 h; cells starved in 0.2% serum; 100% = growth in 10% serum; proliferation, % at 10 µM; 0.29% of 330,000 active;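 active = compounds whose signal lies at least 3.5 SD above the mean of all wells on their plate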
# Myeloid diff CP1 = compounds promoting myeloid differentiation; shares compounds with Myeloid diff MLP; ER-HoxA9 myeloid progenitors, GFP/Mac1 double-positive flow; calls only; 2% of 2,300 active;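 active = share of green or green-and-red cells above 9 and 9% in run 1 or 4 and 3% in run 2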
# GFP autofluor = compound fluorescence in myeloid differentiation counter-screen; shares compounds with Myeloid diff MLP; ER-HoxA9 myeloid progenitors, no estrogen, GFP autofluorescence flow cytometry; vehicle wells 0%, positive control 100%; fluorescence response, % (test concentration not listed); 7.4% of 2,300 active; AID 651707;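 active = over 5% cells positive for green fluorescent reporter, or over 2% positive for both it and APC stain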
# Numbers stand for hits; . = inactive; ? = inconclusive; / = not tested or not shown; + = active, no number. An excerpt weighted towards active compounds, which were near 2.4% of everything screened.
SMILES,MT1-MMP act inh,NRP1-CendR mod,Myeloid diff MLP,DAGLB inhibitor,SENP1 inh,beta cell repl,Myeloid diff CP1,GFP autofluor
COc1ccc(CN2CCN(Cc3ccccc3)CC2)c(OC)c1,.,.,.,.,.,.,.,.
CCOc1ccc(-n2c(O)c(C=NCCN3CCNCC3)c(=O)[nH]c2=O)cc1,.,.,.,.,.,.,/,/
Cc1ccc(C(=O)Nc2ccc(Cl)cc2C(=O)c2ccccc2)cc1,.,.,.,.,.,.,.,5.1
Cc1ccccc1NC(=O)c1cc(-c2ccccc2)n(CCCN2CCOCC2)c1C,.,.,.,/,.,.,/,/
O=C1NC(=O)N(Cc2ccccc2)C(=O)/C1=C/C=C/c1ccco1,.,.,.,.,.,.,.,.
C=C1C2[C@H](OC(C)=O)[C@@H]3CC(=O)[C@]4(C)OC[C@@]3(C)[C@@]4(O)[C@@H](OC(C)=O)[C@H](OC(C)=O)[C@@]2(COC(=O)c2ccccc2)[C@@H](OC(C)=O)C[C@@H]1O (stereo partly specified),.,.,.,.,.,.,.,.
O=C(/C=C/c1ccccc1)c1c(O)n(CCc2ccccc2)c(=O)[nH]c1=O,.,.,+,.,.,.,.,.
O=c1[nH]c2ccccc2n1C1CCN(Cc2ccc(-c3nc4ccccc4nc3-c3ccccc3)cc2)CC1,.,.,.,/,.,/,/,/
CCCCC12CNCC(C)(CNC1)C2=O,.,.,.,.,.,.,/,/
C=CCn1c(O)c(C=NCCCOc2ccc(CC)cc2)c(=O)[nH]c1=S,.,.,+,.,.,.,.,.
COC(=O)C1=C(c2cccc(C#N)c2)C[C@@H]2CC[C@H]1N2C(=O)N1CCCCC1,.,.,.,.,.,.,/,/
CCCCCCC(=O)N/N=C/c1c(O)n(C(C)CC)c(=S)[nH]c1=O (stereo unspecified),.,.,.,.,.,.,.,.
Cc1ccc(-n2c(O)c(/C=C/C=Nc3ccccc3)c(=O)[nH]c2=O)cc1,.,.,.,.,.,.,.,.
O=c1[nH]c2ccccc2n1C1CCN(Cc2ccc(-c3nc4ccc(F)cc4nc3-c3ccccc3)cc2)CC1,.,.,+,/,.,/,.,.
Cc1cc(C=C(C#N)C#N)ccc1N1CCCC1,.,.,.,.,.,.,/,/
CCC(CC)NCc1c[nH]c2ccccc12,.,.,+,.,.,.,.,.
COC(=O)C1=C(c2cc3ccccc3s2)C[C@@H]2CC[C@H]1N2C(=O)N1CCOCC1,.,.,.,.,.,.,.,.
COc1ccc(OC(=O)N(C)C[C@@H]2OCc3cnnn3CCCC(=O)N([C@@H](C)CO)C[C@@H]2C)cc1,.,.,.,.,.,/,.,.
COC(=O)C1=C(c2ccc(OC(F)(F)F)cc2)C[C@@H]2CC[C@H]1N2C(=O)NC1CCCCC1,.,.,.,.,.,.,.,.
CNC1(c2ccc(F)cc2)CCCCC1,.,.,.,.,.,/,/,/
COc1cc(C2SCC(=O)Nc3c2c(=O)[nH]n3C2CCCCCC2)cc(OC)c1OC (stereo unspecified),.,.,.,.,.,.,/,/
OC(c1ccccc1)(c1ccccc1)c1ccncc1,.,.,+,.,.,.,.,.
COC(=O)C1=C(c2ccc(Cl)c(C(F)(F)F)c2)C[C@@H]2CC[C@H]1N2C(=O)NCCCOC(C)C,.,.,.,.,.,.,/,/
COc1ccccc1N1CCN(Cc2cccc(OC)c2O)CC1,.,.,.,.,.,.,/,/
CCN1CCN(S(=O)(=O)c2cnc(Cl)c(Br)c2)CC1,.,.,.,.,.,.,/,/
SMILES,MT1-MMP act inh,NRP1-CendR mod,Myeloid diff MLP,DAGLB inhibitor,SENP1 inh,beta cell repl,Myeloid diff CP1,GFP autofluor
CCN1CCC(O)(c2ccccc2)C(C(=O)c2ccccc2)C1 (stereo unspecified),.,.,.,.,.,.,/,/
Cc1cc(C)cc(N2C(=O)NC(=O)/C(=C\c3cccn3-c3ccc(Cl)cc3)C2=O)c1,.,.,.,.,.,.,.,.
CC(=O)NCC(=O)Nc1ccc(Br)cc1C(=O)c1ccccc1,.,.,.,.,.,.,/,/
COc1ccc(-n2c(O)c(/C=C/C=Nc3ccccc3)c(=O)[nH]c2=O)cc1,.,.,.,.,.,.,.,97
CN(C)c1ccc(NC(=O)CN2C(=O)CN=C(c3ccccc3)c3cc(Cl)ccc32)cc1,.,.,.,.,.,.,/,/
CC1N=C(c2ccccc2Cl)c2cc(Br)ccc2NC1=O (stereo unspecified),.,.,.,.,.,.,/,/
CC(C)[C@H](NC(=O)N1C[C@H]2C[C@@H](C1)c1cccc(=O)n1C2)C(=O)Nc1ccccc1F,.,.,.,.,.,.,/,/
CCCNC(=O)N1[C@H]2CC[C@@H]1C(C(=O)OC)=C(c1ccc3ccccc3c1)C2,.,.,.,.,.,.,.,.
NC(Cc1ccc(Cl)cc1)c1csc(Nc2ccccn2)n1 (stereo unspecified),.,.,.,/,.,/,/,/
O=C1NC(=O)N(Cc2ccc(F)cc2)C(=O)/C1=C\c1ccc(N2CCCC2)cc1,.,.,+,.,.,.,.,.
COC1C(C)OC(OC2CC(C)(O)Cc3cc4c(c(O)c32)C(=O)c2c(O)cc3c(c2C4=O)OC2OC3(C)C(O)C(N(C)C)C2O)C(OC)C1(C)OC (stereo unspecified),.,.,?,.,.,/,/,/
O=C(/C=C/c1ccc2c(c1)OCO2)c1c(O)n(CCc2ccccc2)c(=O)[nH]c1=O,.,.,.,/,.,.,/,/
Cc1ccc(-c2cc(C(F)F)n3ncc(C(=O)N4CCC5(CC4)OCCO5)c3n2)cc1,.,.,.,.,.,.,/,/
O=C1NC(=O)N(c2ccccc2)C(=O)/C1=C/c1ccoc1,.,.,.,.,.,.,/,/
Cc1cccnc1-n1c(-c2ccco2)nc2ccccc2c1=O,.,.,.,.,.,.,/,/
O=C(C[N+]12CCC(CC1)C(C(O)(c1ccccc1)c1ccccc1)C2)c1ccc(Br)cc1 (stereo unspecified),.,.,.,.,.,.,/,/
O=c1[nH]c(=O)n(C2CCCCC2)c(O)c1/C=C/C=Nc1ccccc1,.,.,+,.,.,.,.,7.5
COC(=O)C1=C(c2ccccc2OCc2ccccc2)C[C@@H]2CC[C@H]1N2C(=O)NCCOc1ccc(OC)cc1,.,.,.,.,.,.,/,/
C[C@@H]1CN([C@H](C)CO)C(=O)CCCn2nncc2CO[C@H]1CN(C)C(=O)Oc1cccc2ccccc12,.,.,.,.,.,/,/,/
CN1C(=O)C(=Cc2ccc(SC3CCCCC3)o2)C(=O)N(C)C1=O,.,.,.,.,.,.,/,/
